This is a sample that favours compounds with a hit; in the whole collection about 2.3% have one here.
MEKK2 WT-MEK5: raises or lowers MEK5 binding to wildtype human MEKK2 PB1 domain | binding response (% of control), % at 10 µM | AID 1531 | bead flow cytometry, Alexa488-MEK5 binding to MEKK2 WT; actives lie on both sides | 1.1% of 290,000 active; in the data active means binding response below about 67% or above about 130%
MEKK3 PB1 HTS: raises or lowers MEK5 binding to the human MEKK3 PB1 domain; binding response (% of control), % at 10 µM; Q99759; 1.4% of 290,000 active; bead-based flow cytometry, Alexa488-MEK5 binding to MEKK3; actives lie on both sides; 0 = blocked by unlabeled MEK5, 100 = vehicle;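 active means binding response more than 3 SD above or below the average of its plate-row segment, actives on both sides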;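 further: Alexa488 bead fluorescence after subtracting the streptavidin-only scavenger bead signal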
Target sequence (Q99759 whole entry, looked up, the tested form may be a part): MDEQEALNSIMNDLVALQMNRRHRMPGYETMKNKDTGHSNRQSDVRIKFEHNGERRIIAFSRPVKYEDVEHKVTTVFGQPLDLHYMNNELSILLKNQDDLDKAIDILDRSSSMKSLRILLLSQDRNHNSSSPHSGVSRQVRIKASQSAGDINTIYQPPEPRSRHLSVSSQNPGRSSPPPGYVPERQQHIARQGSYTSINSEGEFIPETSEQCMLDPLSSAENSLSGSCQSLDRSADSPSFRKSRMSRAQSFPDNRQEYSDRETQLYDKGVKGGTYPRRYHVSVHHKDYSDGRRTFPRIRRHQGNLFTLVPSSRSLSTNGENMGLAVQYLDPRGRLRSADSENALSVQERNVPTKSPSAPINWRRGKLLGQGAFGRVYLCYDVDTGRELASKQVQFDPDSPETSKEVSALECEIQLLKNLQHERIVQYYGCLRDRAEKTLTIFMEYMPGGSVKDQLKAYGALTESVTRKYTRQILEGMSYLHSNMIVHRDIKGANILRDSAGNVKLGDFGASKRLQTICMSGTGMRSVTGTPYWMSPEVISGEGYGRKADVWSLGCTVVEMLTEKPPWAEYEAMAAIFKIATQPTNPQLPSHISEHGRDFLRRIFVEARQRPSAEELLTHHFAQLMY
Arr AP2 block: human beta-arrestin and AP2 interaction inhibition; inhibition, % at 10 µM; 0.31% of 340,000 active; FITC-arrestin peptide / GST-AP2 beads, flow cytometry; AP2 beta2 appendage carries R879A mutation; AID 504490;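 active means inhibition above a set limit, near 3 SD of compounds lacking own fluorescence, cut at about 54% in these data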;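 further: plate controls were DMSO wells for no effect and 5 µM unlabelled arrestin peptide for full effect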
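System: GST-AP2 R879A glutathione beads. Medium: PBS with 0.05% Tween 20 and 0.1% BSA. Also added: FITC-arrestin peptide, 50 nM. Incubation: 12 min plus 1 h, RT. Measured by: high-throughput flow cytometry of beads, ex 488, em 535 nm. Evaluation: percent drop in bead-associated FITC signal.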
MEKK2mut PB1 HTS: signal of MEK5 binding to mutant human MEKK2 PB1 domain; bead flow cytometry, Alexa488-MEK5 binding to MEKK2 mutant; percent response, % at 10 µM; 0.35% of 290,000 active; in the data active means percent response above about 24%, passing the limit was not always enough
MEKK2wt confirm: raises or lowers MEK5 binding to wildtype human MEKK2, retest; shares compounds with MEKK3 PB1 HTS; binding response (% of control), % at 10 µM; 2.4% of 5,900 active; bead flow cytometry, Alexa488-MEK5 binding to MEKK2 WT; actives lie on both sides; in the data active means binding response below about 16% or above about 210%; inactive means in between
MEKK2mut-MEK5: signal of MEK5 binding to mutant human MEKK2, retest. 2% of 5,900 active. shares compounds with MEKK3 PB1 HTS. bead flow cytometry, Alexa488-MEK5 binding to MEKK2 mutant. percent response, % at 10 µM; in the data active means percent response mostly above about 71%, no sharp cut-off; inactive means mostly below about 38%;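 further: higher means compound restores mutant binding toward wildtype level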
MEKK3-MEK5 inh: confirmation of inhibitors of MEK5 binding to human MEKK3 | shares compounds with MEKK3 PB1 HTS | bead flow cytometry, Alexa488-MEK5 binding to MEKK3; hits give low values | binding response (% of control), % at 10 µM | 1.8% of 5,900 active | AID 1894;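 active means binding response below 72% of control, or above a set upper limit, though filed actives all read lower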;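 further: 100% = DMSO only wells and 0% = binding blocked by excess unlabeled MEK5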
Starred values were filed as active, the others as inactive; · = not tested or not shown; [ ] = another dose, or the depositor's remark.

SMILES	MEKK2 WT-MEK5	MEKK3 PB1 HTS	Arr AP2 block	MEKK2mut PB1 HTS	MEKK2wt confirm	MEKK2mut-MEK5	MEKK3-MEK5 inh
N=C1/C(=C/c2coc3ccccc3c2=O)C(=O)N=C2SC(c3ccco3)=NN12	93	94	4	-3	·	·	·
CN(CC(=O)Nc1ccc(F)cc1)CC(=O)NC1CCCCC1	·	·	-1	·	·	·	·
O=C(Nc1ccc([N+](=O)[O-])cc1)Nc1cnccn1	104	100	-8	6	·	·	·
COC(=O)C1=C(Nc2cc(Cl)cc(Cl)c2)CSC1	92	86	29	-31	·	·	·
Cc1ccc(C)c(C(=O)CCC(=O)Nc2ccc(N3CCN(C)CC3)cc2C)c1	·	·	35	·	·	·	·
CC[n+]1c(/C=C/Nc2ccccc2)sc2ccccc21	96	101	-14	1	·	·	·
Cn1nc(-c2ccc(C(=O)Nc3cccc(Cl)c3)cc2)c2ccccc2c1=O	1.0*[inhibitor]	34*[inhibitor]	31	-26	87	-1	92
Cc1cccc(C(=O)NCC(=O)NC2CCC(C)CC2)c1 (configuration not stated)	·	·	-2	·	·	·	·
O=C(NCCCn1ccnc1)c1ccc(N2CCCCC2)c([N+](=O)[O-])c1	106	102	-9	3	·	·	·
O=C(CCCN1C(=O)c2cccc3cccc(c23)C1=O)N1CCc2ccccc2C1	98	101	-25	6	·	·	·
O=c1c2ccccc2c(C=Nc2ccc(Cl)cn2)c(O)n1-c1cc(Cl)ccc1N1CCOCC1	2.0*[inhibitor]	2.0*[inhibitor]	-2	-46	84	-5	97
CCOc1ccccc1C(=O)Nc1ccccc1O	74	78*[inhibitor]	-5	-7	105	5	103
COC(=O)CCC(=O)Nc1ccc(C)cc1OC(=O)CCC(=O)OC	115	114	20	28*	96	-4	101
Cc1nc(C(F)(F)F)c(C(=O)O)cc1-c1nc(-c2ccccc2)cs1	106	101	1	-4	·	·	·
Cc1ccc(C)c2[nH]c(=O)c(CN(Cc3cccs3)C(=S)NCc3ccco3)cc12	115	137*	-1	1	109	9	103
Cc1ncc([N+](=O)[O-])n1CCO	103	86	-2	5	·	·	·
Cn1ccnc1Sc1ccccc1[N+](=O)[O-]	105	101	-12	2	·	·	·
Cc1cccc2nc(-c3cccnc3)c(Nc3ccccc3)n12	106	104	-2	3	·	·	·
CCCCCCCOC(=O)C[N+](C)(C)CCOC1CC2CCC1(C)C2(C)C (configuration not stated)	163*	100	2	38	186	49	111
CS(=O)(=O)N(CC(=O)Nc1ccccc1C(=O)N1CCOCC1)c1ccc(Cl)cc1	43*[inhibitor]	44*[inhibitor]	6	-9	99	1	100
O=C(NCCc1c[nH]c2ccccc12)C(=O)NCC(c1ccco1)N1CCN(c2ccc(F)cc2)CC1 (configuration not stated)	107	129*	8	0	96	-6	102
CC1CN(C(=O)CCc2cc(C(C)(C)C)c(O)c(C(C)(C)C)c2)CC(C)O1 (configuration not stated)	109	102	1	6	·	·	·
Cc1ccc(S(=O)(=O)NCc2ccc(C(=O)NCCCN3CCC(Cc4ccccc4)CC3)cc2)cc1	161*	106	4	40	173	29	105
Cc1ccc(CN2C3CCCC2CC(NC(=O)c2ccc(C)cc2)C3)cc1 (configuration not stated)	200*	144*	4	52*	116	18	101
COc1ccc(/C=C2\Sc3ccc(C(=O)N4CCc5ccccc5C4)cc3N(C)C2=O)cc1	102	130*	·	0	94	-7	93
SMILES	MEKK2 WT-MEK5	MEKK3 PB1 HTS	Arr AP2 block	MEKK2mut PB1 HTS	MEKK2wt confirm	MEKK2mut-MEK5	MEKK3-MEK5 inh
O=C1CCN(Cc2ccccc2)C=C1c1ccc(Br)cc1	·	·	-3	·	·	·	·
Cc1cn2c(N)c(C=C3C=C(Cl)C(=O)C(Cl)=C3)c(=O)nc2s1	50*[inhibitor]	94	18	-76	99	-14	103
COc1cc(OC)c2c(-c3ccccc3)cc(=O)oc2c1C(CCN1CCCCC1)c1ccc(N(C)C)cc1 (configuration not stated)	183*	127	-8	20	154	34	104
O=C(Cn1nc(CNc2ccc(Br)cc2)[n+]2c1CCCCC2)c1ccc([N+](=O)[O-])cc1	146*	103	-2	33	132	19	96
CCn1c(SCC(=O)NNC(=O)c2ccccc2)nnc1-c1ccco1	68	73*[inhibitor]	-17	-13	99	-6	99
NCCCCCCNS(=O)(=O)c1cccc2c(Cl)cccc12	140*	116	5	10	112	2	98
CCc1nn(CC(=O)NCCCc2ccccc2)c(=O)c2cc3cc(F)ccc3n12	98	93	-5	-11	·	·	·
CC/C(=N\NC(N)=O)c1ccc(OC)c(OC)c1	102	104	40	21	·	·	·
COC(=O)c1ccc(CNC(=O)COC(=O)C23CC4CC(CC(C4)C2)C3)cc1	93	75*[inhibitor]	-9	-2	99	-1	105
COc1ccc(C(=O)Nc2nc3nccc(-c4ccccc4)n3n2)cc1	108	180*	3	1	102	4	103
Cc1occc1-c1nnc(SCC(=O)N2CCOCC2)o1	3.0*[inhibitor]	2.0*[inhibitor]	5	-18	102	-1	102
O=C(O)CCN1C(=O)/C(=C/c2ccc(-c3nc4ccccc4s3)o2)SC1=S	·	·	43	·	·	·	·
Cc1cc(C)cc(NC(=O)CSc2nc3c(oc4ccccc43)c(=O)n2-c2ccccc2)c1	98	124	-21	0	·	·	·
Nc1nnc(SCC(=O)NC23CC4CC(CC(C4)C2)C3)s1	39*[inhibitor]	41*[inhibitor]	-2	-18	110	5	103
CC1CCCC(NC(=O)CN2C(=O)NC(C)(c3cc(F)ccc3F)C2=O)C1C (configuration not stated)	·	·	-3	·	·	·	·
COc1ccc(C(C(=O)NC(C)(C)C)N(C(=O)CNC(=O)c2cccs2)c2ccc(NC(C)=O)cc2)cc1OC (configuration not stated)	96	93	36	-4	·	·	·
S=C(Nc1ccc(Br)cc1Cl)N1CCN(c2ccccn2)CC1	102	102	-8	2	·	·	·
Cc1cc(NCCCN(C)C)n2nc(-c3cccs3)cc2n1	107	112	-4	26*	107	-2	104

Screening results deposited in PubChem by NMMLSC.
